In paper PMC5295499 (Bioorganic & medicinal chemistry letters, 2016):
“Also recorded” adds a separate entry of the source.

How the values were obtained:
[1] = system: MDM2-Luc exon-skipping reporter; assay: MDM2-Luc triple exon-skipping luciferase reporter assay; format: cell-based
Method in brief: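 Stable cell line expressing the triple exon-skipping luciferase construct. Exon skipping induced by SF3B1-targeted splicing modulators switches on luciferase, so luminescence is the read-out. The assay was used to screen a library of 830 known drugs and 4359 bioactive compounds.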

[2] = target: CLK1 (Homo sapiens, UniProt P49759); assay: CLK1 biochemical enzyme inhibition; settings: screened for CLK1 activity, data not shown
Sequence of CLK1 (P49759 whole entry): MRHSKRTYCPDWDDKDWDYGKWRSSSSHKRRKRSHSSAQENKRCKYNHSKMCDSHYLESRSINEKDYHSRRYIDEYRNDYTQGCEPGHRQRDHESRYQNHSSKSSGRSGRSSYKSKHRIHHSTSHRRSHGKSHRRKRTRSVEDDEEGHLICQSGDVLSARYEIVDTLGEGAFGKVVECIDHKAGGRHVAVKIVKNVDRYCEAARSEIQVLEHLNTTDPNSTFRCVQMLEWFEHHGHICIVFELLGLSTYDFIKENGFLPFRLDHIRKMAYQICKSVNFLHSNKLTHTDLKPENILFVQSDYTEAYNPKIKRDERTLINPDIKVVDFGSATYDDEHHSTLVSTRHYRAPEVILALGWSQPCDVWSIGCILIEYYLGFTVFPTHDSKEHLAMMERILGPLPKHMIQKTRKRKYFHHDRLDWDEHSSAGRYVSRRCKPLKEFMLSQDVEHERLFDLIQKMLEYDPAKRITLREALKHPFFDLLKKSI

[3] = Solubility; format: physicochemical; settings: data not shown
[4] = target: CLK2 (Homo sapiens, UniProt P49760); assay: CLK2 biochemical enzyme inhibition; settings: 20 versus its enantiomer 21
Sequence of CLK2 (P49760 whole entry): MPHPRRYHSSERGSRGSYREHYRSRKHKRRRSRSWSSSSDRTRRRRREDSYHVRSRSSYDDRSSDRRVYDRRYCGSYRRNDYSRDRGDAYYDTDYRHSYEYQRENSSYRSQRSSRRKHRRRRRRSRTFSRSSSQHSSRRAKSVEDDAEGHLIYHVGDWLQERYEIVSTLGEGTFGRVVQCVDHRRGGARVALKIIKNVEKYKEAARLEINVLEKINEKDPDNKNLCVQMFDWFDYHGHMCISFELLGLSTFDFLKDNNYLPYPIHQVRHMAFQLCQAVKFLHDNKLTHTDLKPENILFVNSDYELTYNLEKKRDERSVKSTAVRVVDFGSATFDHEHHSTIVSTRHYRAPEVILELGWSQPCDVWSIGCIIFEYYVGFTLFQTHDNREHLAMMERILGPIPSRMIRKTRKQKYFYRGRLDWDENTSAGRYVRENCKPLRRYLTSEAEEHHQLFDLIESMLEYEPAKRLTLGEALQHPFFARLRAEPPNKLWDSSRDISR

[5] = target: T1, Flt3 (Homo sapiens, UniProt P36888); assay: Kinase profiling screen, Flt3; format: biochemical; settings: 1 μM, in duplicate
T1 sequence (P36888 27-993): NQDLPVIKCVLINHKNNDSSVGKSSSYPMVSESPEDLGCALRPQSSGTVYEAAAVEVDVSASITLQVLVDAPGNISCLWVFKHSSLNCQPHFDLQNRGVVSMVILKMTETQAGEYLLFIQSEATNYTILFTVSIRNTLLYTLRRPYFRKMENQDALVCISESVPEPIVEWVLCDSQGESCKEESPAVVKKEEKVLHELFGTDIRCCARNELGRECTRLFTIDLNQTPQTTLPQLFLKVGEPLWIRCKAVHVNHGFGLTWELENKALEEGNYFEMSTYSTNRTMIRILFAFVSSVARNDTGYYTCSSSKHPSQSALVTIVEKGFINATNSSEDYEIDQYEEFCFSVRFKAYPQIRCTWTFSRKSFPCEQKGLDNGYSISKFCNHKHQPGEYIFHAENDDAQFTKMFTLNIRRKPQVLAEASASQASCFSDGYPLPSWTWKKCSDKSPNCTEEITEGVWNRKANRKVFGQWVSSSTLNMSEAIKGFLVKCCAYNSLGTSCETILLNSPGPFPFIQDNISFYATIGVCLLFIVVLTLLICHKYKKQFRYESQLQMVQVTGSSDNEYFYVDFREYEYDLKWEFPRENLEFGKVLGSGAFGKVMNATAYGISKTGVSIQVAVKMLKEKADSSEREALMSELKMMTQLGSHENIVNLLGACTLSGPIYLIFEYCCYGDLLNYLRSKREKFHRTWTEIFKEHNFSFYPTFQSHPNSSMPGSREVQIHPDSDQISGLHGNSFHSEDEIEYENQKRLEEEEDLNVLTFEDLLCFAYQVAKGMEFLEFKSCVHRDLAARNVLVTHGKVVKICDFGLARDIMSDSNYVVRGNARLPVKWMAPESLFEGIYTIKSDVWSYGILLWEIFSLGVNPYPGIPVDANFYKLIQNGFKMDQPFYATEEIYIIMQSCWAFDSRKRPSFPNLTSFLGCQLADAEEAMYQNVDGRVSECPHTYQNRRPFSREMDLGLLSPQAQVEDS

[6] = target: Src(1-530) (Homo sapiens, UniProt P12931); assay: Kinase profiling screen, Src; format: biochemical; settings: 1 μM, in duplicate
Sequence of Src(1-530) (P12931 1-530): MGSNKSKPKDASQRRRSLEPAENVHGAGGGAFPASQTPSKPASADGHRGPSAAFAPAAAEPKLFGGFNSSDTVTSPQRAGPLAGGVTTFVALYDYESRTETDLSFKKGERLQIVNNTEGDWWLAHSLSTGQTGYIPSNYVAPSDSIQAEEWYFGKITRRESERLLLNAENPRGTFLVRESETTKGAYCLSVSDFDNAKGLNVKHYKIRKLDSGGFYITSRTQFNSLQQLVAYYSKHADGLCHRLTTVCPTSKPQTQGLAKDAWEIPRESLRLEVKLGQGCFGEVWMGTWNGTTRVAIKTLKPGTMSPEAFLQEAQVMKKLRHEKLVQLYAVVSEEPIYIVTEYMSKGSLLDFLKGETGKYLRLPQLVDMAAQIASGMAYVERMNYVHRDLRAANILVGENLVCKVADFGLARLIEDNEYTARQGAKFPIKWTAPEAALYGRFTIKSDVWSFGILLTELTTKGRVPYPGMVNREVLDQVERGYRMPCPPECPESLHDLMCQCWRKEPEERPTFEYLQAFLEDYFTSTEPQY

[7] = target: CDK4 (Homo sapiens, UniProt P11802); assay: CDK4 biochemical enzyme inhibition; settings: read-out: CDK4 IC50
Sequence of CDK4 (P11802 whole entry): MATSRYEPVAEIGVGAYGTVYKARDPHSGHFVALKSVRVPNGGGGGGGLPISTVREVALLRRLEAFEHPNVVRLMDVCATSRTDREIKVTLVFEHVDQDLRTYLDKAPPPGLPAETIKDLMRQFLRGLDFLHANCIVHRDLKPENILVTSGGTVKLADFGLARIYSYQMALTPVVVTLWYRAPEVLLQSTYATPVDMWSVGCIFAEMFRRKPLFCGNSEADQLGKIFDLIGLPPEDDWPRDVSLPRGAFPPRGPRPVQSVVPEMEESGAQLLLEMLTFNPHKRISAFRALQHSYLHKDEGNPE
Sequence of CDK4 (P30281 whole entry partner): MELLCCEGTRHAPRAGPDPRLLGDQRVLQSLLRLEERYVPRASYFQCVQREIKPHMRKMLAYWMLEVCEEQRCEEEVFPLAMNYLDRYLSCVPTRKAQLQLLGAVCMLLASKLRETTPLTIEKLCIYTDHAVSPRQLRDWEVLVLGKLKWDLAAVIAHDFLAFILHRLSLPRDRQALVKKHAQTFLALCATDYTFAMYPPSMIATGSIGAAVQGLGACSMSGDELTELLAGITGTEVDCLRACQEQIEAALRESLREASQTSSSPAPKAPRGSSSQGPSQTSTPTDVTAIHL

[8] = target: Plk1 (Homo sapiens, UniProt P53350); assay: Kinase profiling screen, Plk1; format: biochemical; settings: 1 μM, in duplicate
Sequence of Plk1 (P53350 whole entry): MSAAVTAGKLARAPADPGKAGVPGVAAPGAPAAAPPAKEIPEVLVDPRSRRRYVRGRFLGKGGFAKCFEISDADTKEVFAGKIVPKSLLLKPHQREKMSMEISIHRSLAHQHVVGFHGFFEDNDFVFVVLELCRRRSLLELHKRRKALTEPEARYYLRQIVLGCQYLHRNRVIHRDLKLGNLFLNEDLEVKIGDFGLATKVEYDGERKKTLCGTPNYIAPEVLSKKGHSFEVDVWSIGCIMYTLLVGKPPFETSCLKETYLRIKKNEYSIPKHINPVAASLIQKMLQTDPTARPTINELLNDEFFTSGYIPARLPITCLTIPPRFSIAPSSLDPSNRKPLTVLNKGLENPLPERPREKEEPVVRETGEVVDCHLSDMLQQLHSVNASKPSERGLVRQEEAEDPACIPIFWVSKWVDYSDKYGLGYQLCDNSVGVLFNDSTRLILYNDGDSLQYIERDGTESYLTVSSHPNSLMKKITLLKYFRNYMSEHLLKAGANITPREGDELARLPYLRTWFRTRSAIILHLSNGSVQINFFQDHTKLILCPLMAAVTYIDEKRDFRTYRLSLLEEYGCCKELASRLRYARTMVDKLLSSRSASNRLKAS

CCn1cnc2c(Nc3cccc(Cl)c3)nc(N[C@@H]3CCCC[C@@H]3NC(C)=O)nc21 [Compound 12]
activity in the MDM2-Luc assay at 10 μM [1]: completely abrogated all activity

CC(C)n1cnc2c(Nc3cccc(Cl)c3)nc(N[C@H]3CCCC[C@H]3N)nc21 [Compound 10]
activity in the MDM2-Luc assay [1]: strong luciferase response

COC(=O)c1c(/C(C#N)=C\N)c2ccc(Cl)c(Cl)c2n1C [KH-CB19, reference compound]
activity in the MDM2-Luc assay [1]: modest activity; also recorded: barely passes the minimal hit criteria

CC(=O)Nc1cc(Cl)cc(Nc2nc(N[C@@H]3CCCC[C@@H]3N)nc3c2ncn3C(C)C)c1 [Compound 15]
activity in the MDM2-Luc assay [1]: strong MDM2-Luc activity; also recorded: strong luciferase response

COCCNc1nc(Nc2cccc(Cl)c2)c2ncn(C(C)C)c2n1 [Compound 13]
activity in the CLK assay [2]: active
activity in the MDM2-Luc assay [1]: dramatically reduced activity
solubility [3]: very poor solubility

CC(C)n1cnc2c(Nc3cc(N)cc(Cl)c3)nc(N[C@H]3CCCC[C@@H]3N)nc21 [Compound 20]
potency difference between enantiomers for CLK2 [4]: > 10 fold

CC(C)n1cnc2c(Nc3cccc(Cl)c3)nc(N[C@@H]3CCCC[C@@H]3N)nc21 [Compound 9]
activity in the MDM2-Luc assay [1]: strong luciferase response
off-target activity against Flt3 [5]: some significant off-target activity
off-target activity against Src(1-530) [6]: some significant off-target activity

CC(=O)Nc1cc(Cl)cc(Nc2nc(N[C@@H]3CCCC[C@@H]3N)nc3c2ncn3C(C)C)c1 [Compound 18]
IC50 [7]: 611 nM

CC(C)n1cnc2c(Nc3cc(N)cc(Cl)c3)nc(N[C@@H]3CCCC[C@@H]3N)nc21 [Compound 14]
activity in the MDM2-Luc assay [1]: strong MDM2-Luc activity; also recorded: strong luciferase response
off-target activity against Flt3 [5]: off-target activity
off-target activity against Src(1-530) [6]: off-target activity
off-target activity against Plk1 [8]: off-target activity

COc1ccc2c(C)nc(Nc3nc(C)c(C)c(O)n3)nc2c1 [Madrasin, reference compound]
activity in the MDM2-Luc assay at 10 μM [1]: neither compound showed significant activity

CC(C)n1ccc2c(Nc3cccc(Cl)c3)nc(N[C@H]3CCCC[C@H]3N)nc21 [Compound 11]
activity in the MDM2-Luc assay at 10 μM [1]: completely abrogated all activity
